Among the data in ChEMBL document CHEMBL1140383, “Synthesis of 5-nitro-2-furancarbohydrazides and their cis-diamminedichloroplatinum complexes as bitopic and irreversible human thioredoxin reductase inhibitors” (J Med Chem, 2005) are Ratio, IC50 and Ki values, retold here.

Assay [1] concerns Calu-6. As to the kind of experiment: Ratio of inhibition by compound against Calu-6 cell line to inhibition by cisPt against Calu-6 cell line. The assay is classed as functional, cell-based. The note with it: Homo sapiens. In short, it runs like this: (§1)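 Cytotoxicity in DMEM at 37 °C, 5% CO2, quadruplicate 1:2 dilutions (50 to 0.8 μg/mL), 96 h, crystal violet read at 595 nm. Value is the ratio of the complex IC50 to the cisplatin IC50 measured on the same line.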

Assay [2] deals with SK-MEL-25. As to the kind of experiment: Ratio of inhibition by compound against SK-MEL-25 cell line to inhibition by cisPt against SK-MEL-25 cell line. Format: functional, cell-based. The note with it: Homo sapiens. The procedure, abridged: as §1
Assay [3] deals with MCF7. As to the kind of experiment: Ratio of inhibition by compound against MCF-7 cell line to inhibition by cisPt against MCF-7 cell line. Particulars: Homo sapiens. Format: functional, cell-based. The procedure, abridged: as §1
Assay [4] concerns the target T1, Thioredoxin reductase (Homo sapiens, UniProt Q16881+Q9NNW7+Q86VQ6). As to the kind of experiment: Inhibitory concentration agains human thioredoxin reductase. Format: protein assay. The procedure, abridged: (§2)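 Human TrxR purified from placenta, 5 nM in the DTNB assay or 30 nM in the Trx assay. Enzyme was preincubated 10 min at 25 °C in 100 mM potassium phosphate, 2 mM EDTA, pH 7.4, with NADPH and inhibitor (DMF stock; DMF controls). DTNB assay: 200 μM NADPH, started with 3 mM DTNB, A412. Trx assay: 100 μM NADPH, started with 20 μM hTrxC72S, A340. IC50 from dose–response curves, ≥3 determinations.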

The target of assay [5] is T1, Thioredoxin reductase. Nature of the assay: Inhibitory concentration against wild type mutant human thioredoxin reductase (hTrxRdelta-16) pre-incubated for 10 min at 25 degree C in buffer in the presence of 200 uM NADPH. The assay is classed as protein assay. In short, it runs like this: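 Truncated recombinant hTrxRΔ-16 preincubated 10 min at 25 °C with 200 μM NADPH and inhibitor in potassium phosphate/EDTA buffer, pH 7.4. Reaction started with 3 mM DTNB; TNB formation read at 412 nm. DMF controls. IC50 from dose–response curves.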

In assay [6] the target is T2, Glutathione reductase, mitochondrial (Homo sapiens, UniProt P00390).
T2 sequence (P00390 whole entry): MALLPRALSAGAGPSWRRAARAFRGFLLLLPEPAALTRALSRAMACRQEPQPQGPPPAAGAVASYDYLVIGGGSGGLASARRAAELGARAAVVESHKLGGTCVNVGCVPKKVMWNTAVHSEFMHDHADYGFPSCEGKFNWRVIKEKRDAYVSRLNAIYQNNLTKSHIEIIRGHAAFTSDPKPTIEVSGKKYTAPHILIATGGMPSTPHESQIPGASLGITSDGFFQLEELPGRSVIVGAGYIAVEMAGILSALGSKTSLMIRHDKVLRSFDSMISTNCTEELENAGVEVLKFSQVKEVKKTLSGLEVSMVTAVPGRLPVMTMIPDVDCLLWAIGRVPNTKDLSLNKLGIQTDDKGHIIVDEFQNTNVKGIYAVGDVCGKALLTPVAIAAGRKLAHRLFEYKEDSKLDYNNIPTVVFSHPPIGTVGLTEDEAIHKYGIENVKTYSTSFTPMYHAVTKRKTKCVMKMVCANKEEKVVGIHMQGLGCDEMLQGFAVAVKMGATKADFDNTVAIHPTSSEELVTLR
As to the kind of experiment: Inhibitory concentration against human glutathione reductase.

The target in assay [7] is T1, Thioredoxin reductase. Nature of the assay: Inhibitory concentration against wild type human thioredoxin reductase (5 nM) pre-incubated for 10 min at 25 degree C in buffer in the presence of 200 uM NADPH. Format: protein assay. The procedure, abridged:
(§3)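 Placental wt-hTrxR (5 nM) preincubated 10 min at 25 °C with 200 μM NADPH and inhibitor (from 10 mM DMF stock) in 100 mM potassium phosphate, 2 mM EDTA, pH 7.4. Started with 3 mM DTNB; TNB formation read at 412 nm. DMF controls. IC50 from dose–response curves, mean of at least three determinations.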

Assay [8] addresses T1, Thioredoxin reductase. Nature of the assay: Inhibitory concentration (25 uM) against human thioredoxin reductase. Format: protein assay. The procedure, abridged: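 Placental hTrxR screen in 100 mM sodium phosphate, 2 mM EDTA, pH 7.0. Mix held 500 μM NADPH, 200 μM DTNBA and 25 μM inhibitor. Reaction started with native enzyme. Thionitrobenzamide formation read at 416 nm over time, with and without inhibitor.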

Assay [9] concerns the target T1, Thioredoxin reductase. Nature of the assay: Inhibitory concentration against human thioredoxin reductase. Format: protein assay. The procedure, abridged: as §2
Assay [10] deals with SK-MEL-25. As to the kind of experiment: Inhibitory concentration against SK-MEL-25 cell line. The assay is classed as functional, cell-based, Homo sapiens. The procedure, abridged: (§4)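 Human tumour lines grown in DMEM at 37 °C under 5% CO2, seeded in 96-well plates. Dosed next day in quadruplicate with 1:2 serial dilutions, 50 to 0.8 μg/mL; platinum complexes from DMF stock, cisplatin in water. After 96 h cells fixed in 3% formaldehyde and stained with 1% crystal violet, absorbance at 595 nm. For MCF-7 the dye was eluted with ethanol/1% acetic acid before reading. IC50 from fitted dose–response curves.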

For assay [11], the target named is T1, Thioredoxin reductase. Nature of the assay: Inhibitory concentration against wild type human thioredoxin reductase (30 nM) pre-incubated for 10 min at 25 degree C in phosphate buffer in the presence of 100 uM NADPH. The assay is classed as protein assay. In short, it runs like this: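 Placental wt-hTrxR (30 nM) preincubated 10 min at 25 °C with 100 μM NADPH and inhibitor (from 10 mM DMF stock) in 100 mM potassium phosphate, 2 mM EDTA, pH 7.4. Started with 20 μM hTrxC72S; NADPH oxidation read at 340 nm. DMF controls. IC50 from dose–response curves, mean of at least three determinations.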

Assay [12] addresses T1, Thioredoxin reductase. As to the kind of experiment: Inhibitory concentration against wild type human thioredoxin reductase. Format: protein assay. The procedure, abridged: as §3
Assay [13] deals with Calu-6. Nature of the assay: Inhibitory concentration against Calu-6 cell line. Format: functional, cell-based, Homo sapiens. In short, it runs like this:
as §4

Assay [14] has as its target T1, Thioredoxin reductase. Nature of the assay: Inhibitory concentration against wild type mutant human thioredoxin reductase (Sec498Cys) (1.3 uM) pre-incubated for 10 min at 25 degree C in buffer in the presence of 100 uM NADPH. The assay is classed as protein assay. In short, it runs like this: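 Recombinant hTrxR Sec498Cys (1.3 μM) preincubated 10 min at 25 °C with 100 μM NADPH and inhibitor in potassium phosphate/EDTA buffer, pH 7.4. Reaction started with 20 μM hTrxC72S; NADPH oxidation read at 340 nm. DMF controls. IC50 from dose–response curves, at least three determinations.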

In assay [15] the test system is MCF7. As to the kind of experiment: Inhibitory concentration against MCF-7 cell line. The assay is classed as functional, cell-based, Homo sapiens. In short, it runs like this:
as §4

Assay [16] addresses T1, Thioredoxin reductase. As to the kind of experiment: Inhibitory concentration against wild type mutant human thioredoxin reductase (Sec498Cys) (100 nM) pre-incubated for 10 min at 25 degree C in buffer in the presence of 200 uM NADPH. The assay is classed as protein assay. In short, it runs like this: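 Recombinant hTrxR Sec498Cys (100 nM) preincubated 10 min at 25 °C with 200 μM NADPH and inhibitor in potassium phosphate/EDTA buffer, pH 7.4. Started with 3 mM DTNB; absorbance read at 412 nm. DMF controls. IC50 from dose–response curves, mean of at least three determinations.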

On to “2-(2-Amino-ethylamino)-N-(7-{2-[N'-(5-nitro-furan-2-carbonyl)-hydrazino]-2-oxo-ethyl}-naphthalen-2-yl)-acetamide; compound with GENERIC INORGANIC NEUTRAL COMPONENT [listing 1 of 2 here]”, for which the results for the Ratio in [1], in [2] and in assay [3] were 15.3, 3 and 0.8, respectively.

Turning to `O=C1C=CC(=O)c2c(O)ccc(O)c21` [NAPHTHAZALIN], in assay [4], the IC50 – broadly, the concentration that inhibits the measured activity by half – amounted to 20 µM.

Take `O=C(Cc1ccc2ccccc2c1)NNC(=O)c1ccc([N+](=O)[O-])o1`: the IC50 in assay [5] was found to be 215 µM; in [6], 4.1 µM; in assay [7], 18 µM; in assay [8], 16 µM.

Compound `O=C1C=CC(=Nc2cc(Cl)c(O)c(Cl)c2)C=C1` [DICHLOROPHENOL INDOPHENOL] had an IC50 in assay [9] of 25 µM.

Regarding “2-(2-Amino-ethylamino)-N-(7-{2-[N'-(5-nitro-furan-2-carbonyl)-hydrazino]-2-oxo-ethyl}-naphthalen-2-yl)-acetamide; compound with GENERIC INORGANIC NEUTRAL COMPONENT [listing 2 of 2 here]”, the IC50 stood at 15.1 µM in [10]; 145 µM in assay [5]; 0.12 µM in assay [11]; 27.6 µM in assay [13]; 38 µM in assay [14]; 0.11 µM in assay [7]. In addition, the figures for the IC50 in [15] and in assay [16] were 53.1 µM and 130 µM, respectively. For the same compound, in assay [12], the Ki (as a rule, a dissociation constant, usually derived from enzyme kinetics or from competition with a known ligand) was determined as 0.275 µM.
